Experimental findings from ChEMBL document CHEMBL1141119, “Synthesis and pharmacological evaluation of 1H-imidazoles as ligands for the estrogen receptor and cytotoxic inhibitors of the cyclooxygenase” (J Med Chem, 2005) are described below.

In assay [1] the target is Prostaglandin G/H synthase 1 (Ovis aries) (UniProt P05979). The assay is described as follows: Inhibitory concentration against ovine cyclooxygenase-1 evaluated by enzyme linked immunosorbent assay.
Assay [2] relates to MCF7. The assay is described as follows: Effective concentration against human ER positive MCF-7 breast cancer cell line evaluated by luciferase assay. Type of assay: functional, cell-based. In a few lines:
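ER-positive MCF-7 cells stably transfected with the ERE_wtc-luc reporter plasmid (MCF-7 2a). Cells were exposed to the compound over a concentration range. ER binding to the estrogen response element drives luciferase expression, which was measured to build concentration–activation curves relative to estradiol. EC50 was taken from these curves.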

Assay [3] deals with MCF7. The assay is described as follows: Treatment upon control (T/C) against hormone dependent MCF-7 breast cancer cells at 10 uM concentration. Conditions: Homo sapiens.

For orientation: IC50 means the midpoint of a concentration-inhibition curve. A higher IC50 goes with weaker potency in that assay. By EC50 is commonly meant the concentration that produces a half-maximal response. One may read the T/C as the ratio of treated to control.

The molecule `CCc1c(-c2ccc(O)cc2)nc(-c2ccc(O)cc2)n1-c1ccc(O)cc1` displayed an IC50 in assay [1] greater than 200 µM. In the assay with MCF7 [2], the EC50 turned out to be 77 nM.

In assay [1], `Oc1ccc(-c2nc(-c3ccc(O)cc3Cl)cn2-c2ccc(O)cc2)cc1` displayed an IC50 of 8.4 µM. In addition, the T/C at 10 µM in the assay with MCF7 [3] was found to be 50%.

`C[C@]12CC[C@@H]3c4ccc(O)cc4CC[C@H]3[C@@H]1CC[C@@H]2O` [ESTRADIOL] returned an EC50 in the assay with MCF7 [2] of 0.08 nM.

As for `Oc1ccc(-c2cn(-c3ccc(O)cc3)c(-c3ccc(O)cc3)n2)cc1`, the IC50 in assay [1] amounted to 12.2 µM.

In assay [1], `Oc1ccc(-n2cc(-c3ccc(O)cc3Cl)nc2-c2ccc(O)cc2Cl)cc1` returned an IC50 of 8.4 µM. In the assay on MCF7 [3], this molecule came in with a T/C at 10 µM of 0%.
